The results in this text go back to ChEMBL document CHEMBL5331120, “Stapled β-Hairpin Antimicrobial Peptides with Improved Stability and Activity against Drug-Resistant Gram-Negative Bacteria” (J Med Chem, 2023).

Molecules are shown by their SMILES. In brackets after ≈: the same amount, converted by molar mass. Activity calls are given as the source filed them.

Series [1] relates to Escherichia coli. Put plainly: Antimicrobial activity against Escherichia coli ATCC 25922 assessed as fold increase in MIC compound pretreated for 1 hr with trypsin and measured after 18 hrs by broth microdilution method relative to control. The settings on record: trypsin pretreatment 1 hr; MIC measured after 18 hrs. The format is functional. The procedure, abridged: (§1)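 Peptide incubated with trypsin at a 1:2000 trypsin/peptide molar ratio (e.g., 1 mM peptide with 0.5 μM trypsin), 37 °C, 1 h. Reaction stopped at 80 °C for 10 min, then serially diluted against E. coli in MHB broth microdilution. Inoculum 3 × 10^5 CFU/mL, 37 °C, 120 rpm, 18 h, read by OD600, triplicates. Fold change in MIC taken versus untreated control.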

A further series relates to Erythrocyte. Nature of the series: Hemolytic activity in human RBC upto 128 uM incubated for 1 hr by absorbance based analysis. Type of series: toxicity, cell-based. In outline:
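Washed human RBCs from healthy volunteers at 4% in PBS. Peptide at 4–128 μM, 37 °C for 1 h. Supernatant after 1000g, 10 min spin read at OD540. 1% Triton X-100 gave full lysis; % hemolysis derived and HC50 estimated.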

Series [2] can be described thus: Stability of compound assessed as trypsin (unknown origin) mediated compound degradation by measuring parent compound remaining measured after 1 hr by RP-HPLC analysis. The format is ADME, protein assay. The settings on record: human, read-out: Stability. The procedure, abridged: (§2)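 Peptide with trypsin at a 1:2000 trypsin/peptide molar ratio, 37 °C, sampled at 15, 30, 60 and 90 min. Reaction stopped with an equal volume of 50% acetonitrile/1% TFA. Analysed on C18 RP-HPLC with UV at 220 nm; intact peptide given as % of AUC.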

A further series has as its system Staphylococcus aureus. Nature of the series: Antimicrobial activity against Staphylococcus aureus ATCC 29737 assessed as inhibition of bacterial growth incubated for 18 hrs by broth microdilution method. The format is functional, organism-based. The procedure, abridged:
(§3)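 Standard broth microdilution in MHB. Overnight culture (37 °C, 120 rpm) adjusted to OD600 0.07 and diluted 1000× to 3 × 10^5 CFU/mL. Peptides serially diluted in triplicate, 18 h at 37 °C with 120 rpm shaking. Growth read as OD600; MIC is the lowest concentration with no visible growth. Colistin served as control for Gram-negatives, vancomycin for S. aureus.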

In series [3] the test system is Escherichia coli. Put plainly: Antimicrobial activity against colistin resistant Escherichia coli clinical isolate R1 harboring mcr-1 gene assessed as inhibition of bacterial growth incubated for 18 hrs by broth microdilution method. Type of series: functional, organism-based. The procedure, abridged: (§4)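 Overnight MHB culture (37 °C, 120 rpm) adjusted to OD600 0.07 (~10^8 CFU/mL), then diluted 1000× to 3 × 10^5 CFU/mL. Peptides serially diluted with the bacterial suspension in triplicate, shaken at 37 °C, 120 rpm for 18 h, then OD600 read. MIC is the lowest concentration with no visible growth. Colistin as positive control.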

A further series has as its system Pseudomonas aeruginosa. Put plainly: Antimicrobial activity against Pseudomonas aeruginosa ATCC 9027 assessed as inhibition of bacterial growth incubated for 18 hrs by broth microdilution method. The format is functional. In outline:
as §3
In general terms: Broth dilution looks for growth in wells or tubes with falling amounts of substance.

Series [4] has as its system Escherichia coli. Nature of the series: Antimicrobial activity against colistin/carbapenem resistant Escherichia coli clinical isolate R2 harboring mcr-1 and NDM-1 gene assessed as inhibition of bacterial growth incubated for 18 hrs by broth microdilution method. Type of series: functional, organism-based. In outline:
as §4

In series [5] the test system is Escherichia coli. Put plainly: Antimicrobial activity against Escherichia coli ATCC 25922 assessed as inhibition of bacterial growth incubated for 18 hrs by broth microdilution method. The format is functional. In outline:
as §3

The test system of series [6] is Escherichia coli. Nature of the series: Antimicrobial activity against Escherichia coli ATCC 25922 assessed as inhibition of bacterial growth compound pretreated for 1 hr with trypsin and measured after 18 hrs by broth microdilution method. Type of series: functional, organism-based. The procedure, abridged: as §1
Series [7] deals with Escherichia coli. Put plainly: Antimicrobial activity against colistin resistant Escherichia coli clinical isolate R1 harboring mcr-1 gene assessed as fold reduction in MIC incubated for 18 hrs by broth microdilution method. Type of series: functional.
Series [8] deals with Escherichia coli. Put plainly: Antimicrobial activity against colistin/carbapenem resistant Escherichia coli clinical isolate R2 harboring mcr-1 and NDM-1 gene assessed as fold reduction in MIC incubated for 18 hrs by broth microdilution method. Type of series: functional.
For series [9], the system named is Escherichia coli. Put plainly: Antimicrobial activity against Escherichia coli ATCC 25922 assessed as inhibition of bacterial growth incubated for 18 hrs in presence of 10% fetal bovine serum by broth microdilution method. The format is functional, organism-based. In outline: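 E. coli broth microdilution in MHB containing 10% fetal bovine serum. Inoculum 3 × 10^5 CFU/mL, diluted from an OD600 0.07 suspension. Incubated 18 h at 37 °C with 120 rpm shaking, OD600 read, triplicates. Fold change in MIC calculated against control MIC.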

Series [10] relates to Escherichia coli. Nature of the series: Antimicrobial activity against colistin/carbapenem resistant Escherichia coli clinical isolate R3 harboring NDM-7 and OXA-181 gene assessed as fold reduction in MIC incubated for 18 hrs by broth microdilution method. Type of series: functional.
The target of the next series is Trypsin (Homo sapiens, UniProt P07477+P07478+P35030). Put plainly: Stability of compound assessed as trypsin (unknown origin) mediated compound degradation by measuring parent compound remaining measured after 1.5 hrs by RP-HPLC analysis. Type of series: ADME, protein assay. In outline:
as §2

In series [11] the test system is Escherichia coli. Nature of the series: Antimicrobial activity against colistin/carbapenem resistant Escherichia coli clinical isolate R3 harboring NDM-7 and OXA-181 gene assessed as inhibition of bacterial growth incubated for 18 hrs by broth microdilution method. Type of series: functional, organism-based.

As to `CC(C)C[C@H](NC(=O)[C@H](CCCCN)NC(=O)[C@H](CC(C)C)NC(=O)[C@H](CCCCN)NC(=O)[C@@H]1CCC/C=C/CC[C@H](NC(=O)[C@H](CCCCN)NC(=O)[C@H](CC(C)C)NC(=O)[C@H](CCCCN)NC(=O)[C@@H](N)CC(C)C)C(=O)N[C@@H](CCCCN)C(=O)N2CCC[C@@H]2C(=O)NCC(=O)N[C@@H](CCCCN)C(=O)N1)C(=O)O`, in the series on Escherichia coli [1], the “fold change (FC)” value is recorded as “>=2”. The Activity result in the series with Erythrocyte is “Non-Toxic”. In addition, the remaining at 1 h in [2] is under 10%. The result with Staphylococcus aureus was inactive.

The term MIC denotes the smallest concentration in the dilution series that meets the test's criterion for growth inhibition. As for `CC(C)C[C@H](NC(=O)[C@H](CCCCN)NC(=O)[C@@H]1CC/C=C/CC[C@H](NC(=O)[C@H](CCCCN)NC(=O)[C@@H](N)CC(C)C)C(=O)N[C@@H](CCCCN)C(=O)N[C@@H](CC(C)C)C(=O)N[C@@H](CCCCN)C(=O)N2CCCC2C(=O)NCC(=O)N[C@@H](CCCCN)C(=O)N[C@@H](CC(C)C)C(=O)N[C@@H](CCCCN)C(=O)N1)C(=O)O` (single isomer, unassigned), the “fold change (FC)” value in the series on Escherichia coli [1] was “>=2”. In addition, the Activity result with Erythrocyte was “Non-Toxic”. In addition, the result in the series with Escherichia coli [3] and with Escherichia coli [4] was Active. In addition, in the series with Staphylococcus aureus, the outcome was inactive. The MIC with Pseudomonas aeruginosa and with Escherichia coli [5] was 8 µM (≈ 12.7 µg/mL) each time.

For the compound `CC(C)C[C@@H]1NC(=O)[C@H](CCCCN)NC(=O)[C@@H]2CC/C=C/CC[C@H](NC(=O)[C@H](CCCCN)NC(=O)[C@H](CC(C)C)NC(=O)[C@H](CCCCN)NC(=O)[C@@H](N)CC/C=C/CC[C@@H](C(=O)O)NC(=O)[C@H](CCCCN)NC1=O)C(=O)N[C@@H](CCCCN)C(=O)N1CCC[C@@H]1C(=O)NCC(=O)N[C@@H](CCCCN)C(=O)N2`, the result in the series with Escherichia coli [6] and with Escherichia coli [9] was Active. In addition, the “fold change (FC)” value in the series on Escherichia coli [7], in the series with Escherichia coli [8] and with Escherichia coli [10] was 2 throughout. Further, in the series on Erythrocyte, the Activity result is reported as “Non-Toxic”. Further, the result in the series with Staphylococcus aureus, in the series with Pseudomonas aeruginosa and in the series on Escherichia coli [5] was inactive.

In the case of `CC(C)C[C@@H]1NC(=O)[C@H](CCCCN)NC(=O)[C@@H]2CCC/C=C\CC[C@H](NC(=O)[C@H](CCCCN)NC(=O)[C@H](CC(C)C)NC(=O)[C@H](CCCCN)NC(=O)[C@@H](N)CC/C=C/CCC[C@@H](C(=O)O)NC(=O)[C@H](CCCCN)NC1=O)C(=O)N[C@@H](CCCCN)C(=O)N1CCC[C@@H]1C(=O)NCC(=O)N[C@@H](CCCCN)C(=O)N2`, the outcome in the series on Escherichia coli [6] and in the series on Escherichia coli [9] was Active. Further, the “fold change (FC)” value with Escherichia coli [7], in the series with Escherichia coli [8] and with Escherichia coli [10] was 2 in each case. Also, in the series with Erythrocyte, the Activity result is given as “Non-Toxic”. For the same compound, the result with Staphylococcus aureus, with Pseudomonas aeruginosa and in the series with Escherichia coli [5] was inactive.

On to `CC(C)C[C@@H]1NC(=O)[C@H](CCCCN)NC(=O)CNC(=O)[C@H]2CCCN2C(=O)[C@H](CCCCN)NC(=O)[C@H](CC(C)C)NC(=O)[C@H](CCCCN)NC(=O)[C@@H]2CC/C=C\CC[C@H](NC(=O)[C@H](CCCCN)NC1=O)C(=O)N[C@@H](CCCCN)C(=O)N[C@H](C(=O)O)CC/C=C\CC[C@H](N)C(=O)N[C@@H](CCCCN)C(=O)N2`, for which the outcome with Escherichia coli [6] and in the series with Escherichia coli [9] was Active. Moreover, the Activity entry in the series with Erythrocyte is reported as “Non-Toxic”. Further, the outcome in the series with Staphylococcus aureus, in the series with Pseudomonas aeruginosa and in the series with Escherichia coli [5] was inactive.

`CC(C)C[C@H](NC(=O)[C@H](CCCCN)NC(=O)[C@@H]1CCC/C=C/CC[C@H](NC(=O)[C@H](CCCCN)NC(=O)[C@@H](N)CC(C)C)C(=O)N[C@@H](CCCCN)C(=O)N[C@@H](CC(C)C)C(=O)N[C@@H](CCCCN)C(=O)N2CCCC2C(=O)NCC(=O)N[C@@H](CCCCN)C(=O)N[C@@H](CC(C)C)C(=O)N[C@@H](CCCCN)C(=O)N1)C(=O)O` (single isomer, unassigned): the “fold change (FC)” value with Escherichia coli [1] is recorded as “>=2”. Besides, in the series on Erythrocyte, the Activity entry is recorded as “Non-Toxic”. Further, the remaining at 1 h in [2] was under 10%. Besides, in the series with Staphylococcus aureus, the result was inactive. Moreover, the MIC in the series with Pseudomonas aeruginosa and with Escherichia coli [5] was 8 µM (≈ 12.8 µg/mL) throughout.

For `CC(C)C[C@@H]1NC(=O)[C@H](CCCCN)NC(=O)CNC(=O)[C@H]2CCCN2C(=O)[C@H](CCCCN)NC(=O)[C@H](CC(C)C)NC(=O)[C@H](CCCCN)NC(=O)[C@@H]2CC/C=C\CCC[C@H](NC(=O)[C@H](CCCCN)NC1=O)C(=O)N[C@@H](CCCCN)C(=O)N[C@H](C(=O)O)CC/C=C/CCC[C@H](N)C(=O)N[C@@H](CCCCN)C(=O)N2`, the result in the series with Escherichia coli [6] and with Escherichia coli [9] was Active. Moreover, the “fold change (FC)” value in the series with Escherichia coli [7], with Escherichia coli [8] and in the series on Escherichia coli [10] was 2 each time. Moreover, the Activity entry with Erythrocyte was “Non-Toxic”. Further, the Stability result on Trypsin (1.5 h) is recorded as “Unstable”. The result with Staphylococcus aureus, in the series with Pseudomonas aeruginosa and in the series with Escherichia coli [5] was inactive.

For `CC(C)C[C@H](NC(=O)[C@H](CCCCN)NC(=O)[C@H](CC(C)C)NC(=O)[C@H](CCCCN)NC(=O)[C@@H]1CC/C=C/CC[C@H](NC(=O)[C@H](CCCCN)NC(=O)[C@H](CC(C)C)NC(=O)[C@H](CCCCN)NC(=O)[C@@H](N)CC(C)C)C(=O)N[C@@H](CCCCN)C(=O)N2CCC[C@@H]2C(=O)NCC(=O)N[C@@H](CCCCN)C(=O)N1)C(=O)O`, the outcome in the series on Escherichia coli [6], in the series with Escherichia coli [3], in the series with Escherichia coli [9] and with Escherichia coli [4] was Active. For the same compound, the Activity entry in the series on Erythrocyte is on record as “Non-Toxic”. The remaining at 1.5 h on Trypsin (trypsin, read-out: Stability) is over 40%. For the same compound, the result in the series with Staphylococcus aureus was inactive. Besides, the MIC in the series with Pseudomonas aeruginosa and with Escherichia coli [5] was 8 µM (≈ 12.7 µg/mL) throughout.

As to `CC(C)C[C@@H]1NC(=O)[C@H](CCCCN)NC(=O)CNC(=O)C2CCCN2C(=O)[C@H](CCCCN)NC(=O)[C@H](CC(C)C)NC(=O)[C@H](CCCCN)NC(=O)[C@H](CC(C)C)NC(=O)[C@H](CCCCN)NC(=O)[C@@H](N)CC/C=C/CCC[C@@H](C(=O)O)NC(=O)[C@H](CCCCN)NC(=O)[C@H](CC(C)C)NC(=O)[C@H](CCCCN)NC1=O` (single isomer, unassigned), the “fold change (FC)” value in the series on Escherichia coli [1] is given as “>=2”. Also, the Activity result in the series on Erythrocyte was “Non-Toxic”. Further, the outcome with Escherichia coli [3], in the series on Escherichia coli [11] and in the series on Escherichia coli [4] was Active. Further, in series [2], the remaining at 1 h is under 10%. For the same compound, in the series with Staphylococcus aureus, the outcome was inactive. In addition, the MIC in the series with Pseudomonas aeruginosa and in the series on Escherichia coli [5] was 8 µM (≈ 12.8 µg/mL) in each case.
